The values below come from ChEMBL document CHEMBL3352499, “One pot three components microwave assisted and conventional synthesis of new 3-(4-chloro-2-hydroxyphenyl)-2-(substituted) thiazolidin-4-one as antimicrobial agents” (Bioorg Med Chem Lett, 2014).

≈ marks a conversion by molar mass, not a printed value. Where a name gives a salt, the structure may show the parent alone.

The subject of assay [1] is Candida albicans. Kind of assay: Fungicidal activity against Candida albicans NCIM-3471 after 48 to 72 hrs by two fold serial macrodilution technique. The format is functional. In a few lines:
(§1)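 Serial subcultivation followed 72 h of exposure to compounds dissolved in saline containing 5% DMSO. MBC/MFC was the lowest concentration with no visible growth, taken as 99.5% killing of the original inoculum. Runs were in triplicate, with the mean reading used.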

For assay [2], the system named is Salmonella typhimurium. Kind of assay: Antimicrobial activity against […] after 20 hrs by two fold serial macrodilution technique. Type of assay: functional, Salmonella enterica subsp. enterica serovar Typhimurium. To be noted: Salmonella enterica. In a few lines: (§2)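 Serial macrodilution in 96-well microtiter plates. Compounds were dissolved in saline (0.8% NaCl) containing 5% DMSO, and strains were incubated with a range of concentrations for 20 h at 37 °C on a rotary shaker (160 rpm). MIC was the lowest concentration without growth. Runs were in triplicate, with the mean taken. The negative control was 5% DMSO.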

Assay [3] deals with Bacillus subtilis. Kind of assay: Antimicrobial activity against Bacillus subtilis NCIM-2063 after 20 hrs by two fold serial macrodilution technique. Particulars: NCIM-2063, 20 h. Type of assay: functional. Summed up: as §2
The subject of assay [4] is Aspergillus flavus. The assay is described as follows: Fungicidal activity against Aspergillus flavus NCIM-539 after 48 to 72 hrs by two fold serial macrodilution technique. The format is functional. Summed up: as §1
The next assay relates to MCF7. Kind of assay: Cytotoxicity against human MCF7 cells by SRB method. Type of assay: cell-based. Summed up: (§3)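 SRB colorimetric growth assay. IC50, in µM, was the concentration inhibiting cell growth by 50% relative to untreated control cells. Runs were in triplicate in three independent experiments, with means reported. The positive control was doxorubicin.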
(In general: The SRB assay estimates cell density from bound dye.)

Assay [5] deals with Staphylococcus aureus. Kind of assay: Antimicrobial activity against Staphylococcus aureus NCIM-2901 after 20 hrs by two fold serial macrodilution technique. To be noted: NCIM-2901, 20 h. Type of assay: functional. Summed up: as §2
In assay [6] the test system is Salmonella typhimurium. The assay is described as follows: Bactericidal activity against […] after 72 hrs by two fold serial macrodilution technique. The format is functional, Salmonella enterica subsp. enterica serovar Typhimurium. Particulars: Salmonella enterica. Summed up: as §1
The subject of assay [7] is Bacillus subtilis. The assay is described as follows: Bactericidal activity against Bacillus subtilis NCIM-2063 after 72 hrs by two fold serial macrodilution technique. Type of assay: functional. Particulars: NCIM-2063, 72 h. Summed up: as §1
Assay [8] concerns Aspergillus niger. Kind of assay: Fungicidal activity against Aspergillus niger NCIM-1196 after 48 to 72 hrs by two fold serial macrodilution technique. The format is functional. Summed up: as §1
The test system of assay [9] is Cryptococcus neoformans. Kind of assay: Fungicidal activity against Cryptococcus neoformans NCIM-3378 after 48 to 72 hrs by two fold serial macrodilution technique. The format is functional. In a few lines: as §1
Assay [10] deals with Aspergillus niger. The assay is described as follows: Antimicrobial activity against Aspergillus niger NCIM-1196 after 20 hrs by two fold serial macrodilution technique. The format is functional. To be noted: NCIM-1196, 20 h.
Assay [11] has as its system Cryptococcus neoformans. Kind of assay: Antimicrobial activity against Cryptococcus neoformans NCIM-3378 after 20 hrs by two fold serial macrodilution technique. Type of assay: functional. Particulars: NCIM-3378, 20 h.
The subject of assay [12] is Staphylococcus aureus. The assay is described as follows: Bactericidal activity against Staphylococcus aureus NCIM-2901 after 72 hrs by two fold serial macrodilution technique. Type of assay: functional. To be noted: NCIM-2901, 72 h. Summed up: as §1
Assay [13] deals with Candida albicans. Kind of assay: Antimicrobial activity against Candida albicans NCIM-3471 after 20 hrs by two fold serial macrodilution technique. Type of assay: functional. Particulars: NCIM-3471, 20 h.
Assay [14] has as its system Aspergillus flavus. Kind of assay: Antimicrobial activity against Aspergillus flavus NCIM-539 after 20 hrs by two fold serial macrodilution technique. Type of assay: functional. To be noted: NCIM-539, 20 h.
Assay [15] relates to Escherichia coli. Kind of assay: Bactericidal activity against Escherichia coli NCIM-2256 after 72 hrs by two fold serial macrodilution technique. The format is functional. To be noted: NCIM-2256, 72 h. In a few lines: as §1
The subject of assay [16] is Escherichia coli. Kind of assay: Antimicrobial activity against Escherichia coli NCIM-2256 after 20 hrs by two fold serial macrodilution technique. The format is functional. To be noted: NCIM-2256, 20 h. Summed up: as §2
The test system of another assay is HeLa. The assay is described as follows: Cytotoxicity against human HeLa cells by SRB method. The format is cell-based. Summed up:
as §3

For the molecule `O=C1CSC(c2cccs2)N1c1ccc(Cl)cc1O` (configuration not stated), the MFC – broadly, the smallest concentration meeting the test's criterion for killing the fungus – in the assay on Candida albicans [1] stood at 160 µg/mL (≈ 513 µM); in the assay on Aspergillus flavus [4], 45 µg/mL (≈ 144 µM); with Aspergillus niger [8], 155 µg/mL (≈ 497 µM); against Cryptococcus neoformans [9] it was 160 µg/mL (≈ 513 µM). Moreover, the MIC (in general, the smallest concentration in the dilution series that meets the test's criterion for growth inhibition) in the assay on Salmonella typhimurium [2] was determined as 70 µg/mL (≈ 224 µM); against Bacillus subtilis [3], 35 µg/mL (≈ 112 µM); against Staphylococcus aureus [5], 60 µg/mL (≈ 192 µM); against Aspergillus niger [10], 70 µg/mL (≈ 224 µM); with Cryptococcus neoformans [11], 95 µg/mL (≈ 305 µM); in the assay on Candida albicans [13], 100 µg/mL (≈ 321 µM). Also, the minimal inhibitory concentration (MIC) against Aspergillus flavus [14] was 25 µg/mL (≈ 80.2 µM); in the assay with Escherichia coli [16] it was 85 µg/mL (≈ 273 µM). Besides, the IC50 – broadly, the point on the concentration scale where inhibition reaches its midpoint – in the assay with MCF7 worked out at 64.9 µM; with HeLa it was 66.6 µM. Moreover, the MBC – broadly, the lowest tested concentration that kills the bacteria rather than only halting them – is 155 µg/mL (≈ 497 µM) in the assay on Salmonella typhimurium [6], 55 µg/mL (≈ 176 µM) with Bacillus subtilis [7], 150 µg/mL (≈ 481 µM) in the assay with Staphylococcus aureus [12] and 160 µg/mL (≈ 513 µM) in the assay with Escherichia coli [15].
Regarding `O=C1CSC(c2cccc(F)c2)N1c1ccc(Cl)cc1O` (configuration not stated), the minimum fungicidal concentration (MFC) was 165 µg/mL (≈ 510 µM) against Candida albicans [1], 140 µg/mL (≈ 432 µM) against Aspergillus flavus [4], 165 µg/mL (≈ 510 µM) in the assay with Aspergillus niger [8] and 140 µg/mL (≈ 432 µM) against Cryptococcus neoformans [9]. Moreover, the MIC with Salmonella typhimurium [2] amounted to 90 µg/mL (≈ 278 µM); against Bacillus subtilis [3], 100 µg/mL (≈ 309 µM); against Staphylococcus aureus [5] it was 80 µg/mL (≈ 247 µM); with Aspergillus niger [10], 100 µg/mL (≈ 309 µM); in the assay on Cryptococcus neoformans [11], 85 µg/mL (≈ 263 µM); against Candida albicans [13] it was 95 µg/mL (≈ 293 µM). Further, the MIC was determined as 90 µg/mL (≈ 278 µM) with Aspergillus flavus [14] and 70 µg/mL (≈ 216 µM) with Escherichia coli [16]. Besides, the figures for the half-maximal inhibitory concentration (IC50) in the assay with MCF7 and in the assay on HeLa were 65.8 µM and 67.3 µM, respectively. The MBC in the assay on Salmonella typhimurium [6] turned out to be 155 µg/mL (≈ 479 µM); against Bacillus subtilis [7] it was 155 µg/mL (≈ 479 µM); in the assay on Staphylococcus aureus [12], 160 µg/mL (≈ 494 µM); with Escherichia coli [15] it was 145 µg/mL (≈ 448 µM).
Turning to `Clc1ccc(COC(Cn2ccnc2)c2ccc(Cl)cc2Cl)c(Cl)c1` (configuration not stated) [MICONAZOLE], the minimal fungicidal concentration (MFC) against Candida albicans [1], against Aspergillus flavus [4], in the assay with Aspergillus niger [8] and in the assay on Cryptococcus neoformans [9] was 12.5 µg/mL (≈ 30 µM) throughout. Further, the MIC against Aspergillus niger [10], with Cryptococcus neoformans [11], against Candida albicans [13] and against Aspergillus flavus [14] was 3.25 µg/mL (≈ 7.81 µM) in each case.
In the case of `COc1cccc2c1C(=O)c1c(O)c3c(c(O)c1C2=O)C[C@@](O)(C(=O)CO)C[C@@H]3O[C@H]1C[C@H](N)[C@H](O)[C@H](C)O1` [DOXORUBICIN HYDROCHLORIDE], the IC50 in the assay on MCF7 and in the assay with HeLa was under 0.1 µM throughout.
As to `N#Cc1ccc(C2SCC(=O)N2c2ccc(Cl)cc2O)cc1` (configuration not stated), the results for the MFC in the assay with Candida albicans [1], in the assay on Aspergillus flavus [4] and against Aspergillus niger [8] were 140 µg/mL (≈ 423 µM), 115 µg/mL (≈ 348 µM) and 145 µg/mL (≈ 438 µM), respectively. Besides, the minimum inhibitory concentration (MIC) against Salmonella typhimurium [2] turned out to be 55 µg/mL (≈ 166 µM); against Bacillus subtilis [3] it was 100 µg/mL (≈ 302 µM); against Staphylococcus aureus [5] it was 35 µg/mL (≈ 106 µM); in the assay with Aspergillus niger [10], 100 µg/mL (≈ 302 µM); with Cryptococcus neoformans [11], 85 µg/mL (≈ 257 µM); in the assay on Candida albicans [13] it was 90 µg/mL (≈ 272 µM). The MIC came out at 60 µg/mL (≈ 181 µM) in the assay with Aspergillus flavus [14] and 90 µg/mL (≈ 272 µM) in the assay on Escherichia coli [16]. Further, the 50% inhibitory concentration (IC50) worked out at 81.2 µM with MCF7 and 83.2 µM in the assay with HeLa. The minimum bactericidal concentration (MBC) in the assay with Salmonella typhimurium [6] came out at 115 µg/mL (≈ 348 µM); with Bacillus subtilis [7], 140 µg/mL (≈ 423 µM); against Staphylococcus aureus [12], 145 µg/mL (≈ 438 µM); in the assay on Escherichia coli [15], 120 µg/mL (≈ 363 µM).
`Cc1ncsc1C1SCC(=O)N1c1ccc(Cl)cc1O` (configuration not stated): the figures for the MFC in the assay with Candida albicans [1], against Aspergillus flavus [4] and against Aspergillus niger [8] were 45 µg/mL (≈ 138 µM), 20 µg/mL (≈ 61.2 µM) and 135 µg/mL (≈ 413 µM), respectively. The minimal inhibitory concentration (MIC) with Salmonella typhimurium [2] was determined as 20 µg/mL (≈ 61.2 µM); against Bacillus subtilis [3], 30 µg/mL (≈ 91.8 µM); in the assay with Staphylococcus aureus [5], 15 µg/mL (≈ 45.9 µM); against Aspergillus niger [10], 80 µg/mL (≈ 245 µM); with Cryptococcus neoformans [11] it was 55 µg/mL (≈ 168 µM); against Candida albicans [13], 30 µg/mL (≈ 91.8 µM). The MIC against Aspergillus flavus [14] amounted to 3 µg/mL (≈ 9.18 µM); against Escherichia coli [16] it was 15 µg/mL (≈ 45.9 µM). For the same molecule, the results for the half-maximal inhibitory concentration (IC50) in the assay on MCF7 and in the assay on HeLa were 75.7 µM and 78.5 µM, respectively. For the same molecule, the MBC against Salmonella typhimurium [6] came out at 40 µg/mL (≈ 122 µM); against Bacillus subtilis [7], 55 µg/mL (≈ 168 µM); in the assay on Staphylococcus aureus [12] it was 20 µg/mL (≈ 61.2 µM); with Escherichia coli [15] it was 20 µg/mL (≈ 61.2 µM).
For the molecule `O=C(O)c1cn(C2CC2)c2cc(N3CCNCC3)c(F)cc2c1=O` [CIPROFLOXACIN], the minimum inhibitory concentration (MIC) in the assay on Salmonella typhimurium [2] was 7.5 µg/mL (≈ 22.6 µM); with Bacillus subtilis [3], 6.25 µg/mL (≈ 18.9 µM); against Escherichia coli [16] it was 7.5 µg/mL (≈ 22.6 µM). The MBC turned out to be 8 µg/mL (≈ 24.1 µM) in the assay on Salmonella typhimurium [6], 13 µg/mL (≈ 39.2 µM) against Bacillus subtilis [7], 13 µg/mL (≈ 39.2 µM) in the assay on Staphylococcus aureus [12] and 8 µg/mL (≈ 24.1 µM) in the assay with Escherichia coli [15].
